# CHO-K1 Ca PAM = nonselective calcium activators in parental CHO-K1 cells, primary screen, counter-screen for M1 PAM project, cell-based, Fluo-8 calcium fluorescence, full deck, 1536-well | ATP EC20; 0% at ATP EC20, 100% at ATP max | activation, % at 3 µM | 360,000 tested, 0.02% active;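 active = activation above the run cutoff, the mean activation of all test compounds plus 3 SD, cut at about 40% in these data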;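 also: peak over basal fluorescence ratio in a 140 s read after ATP addition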
# CHO parental Ca = ATP-evoked calcium signal inhibitors, parental CHO, primary screen, counter-screen for OX1R antagonist project, cell-based, fluorescence, Fluo-8 calcium dye; inhibition, % at 5.6 µM; parental CHO-K1, ATP-induced calcium, Fluo-8 fluorescence; 330,000 tested, 0.63% active; AID 463079, 2010;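 active = inhibition above that plate's mean sample inhibition plus 3 SD, cut at about 26% in these data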;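 also: 0% = ATP-challenged DMSO wells and 100% = DMSO wells without ATP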
#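 Material: Parental CHO cells | Reagent: ATP | Compound dosing: Single nominal dose of 5.6 µM per compound | Detection: Intracellular calcium via Fluo-8 no-wash fluorescent dye | Read-out: % inhibition of ATP-induced calcium mobilization | Benchmarks: Low control ATP plus DMSO, high control DMSO only | Replicates: Singlicate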
# OX1R antag-1 = OX1R (HCRTR1) antagonists, primary screen, fluorescence, CHO/OX1R cells, Fluo-8 calcium, orexin A. Orexin/Hypocretin receptor type 1 (Homo sapiens), O43613. inhibition, % at 5 µM. 330,000 tested, 0.43% active. Fluo-8 calcium fluorescence;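 active = inhibition above its plate's threshold, mean inhibition of all tested compounds on the plate plus 3 SD, cut at about 37% in these data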;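 also: 0% = orexin A challenge wells and 100% = SB-334867-A antagonist wells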
# Target sequence (O43613 whole entry, looked up): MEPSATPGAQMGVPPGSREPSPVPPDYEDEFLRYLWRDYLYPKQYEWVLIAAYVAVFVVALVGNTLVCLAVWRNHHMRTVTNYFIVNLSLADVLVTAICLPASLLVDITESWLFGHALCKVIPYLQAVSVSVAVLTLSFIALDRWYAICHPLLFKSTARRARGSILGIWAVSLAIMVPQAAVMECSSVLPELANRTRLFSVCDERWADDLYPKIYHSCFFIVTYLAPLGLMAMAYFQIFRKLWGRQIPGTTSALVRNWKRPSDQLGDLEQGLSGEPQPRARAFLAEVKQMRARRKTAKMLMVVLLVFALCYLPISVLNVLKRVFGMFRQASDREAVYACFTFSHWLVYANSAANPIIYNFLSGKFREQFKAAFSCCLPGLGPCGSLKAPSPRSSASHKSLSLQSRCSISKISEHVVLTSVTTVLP
# OX1R antag-2 = antagonists of human orexin 1 receptor (OX1R); AID 485270, 2010; 330,000 tested, 1.8% active; inhibition, % at 6.6 µM; OX1R-expressing cells, FRET antagonist read-out; in the data active = inhibition mostly above about 38%, no sharp cut-off; inactive = mostly below about 40%;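 also: 0% = agonist challenge alone and 100% = reference antagonist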
# M1 ag parental = counter-screen for M1 agonists: effect in parental CHO-K1 cells; AID 602248, 2012; 360,000 tested, 0.48% active; activation, % at 3 µM; Fluo-8 calcium fluorescence; scaled to maximal ATP response, vehicle zero; in the data active = activation above about 15%;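 also: untransfected CHO-K1 host cells lacking M1 receptor as counterscreen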
# CHO-K1 Ca antag = M1 antagonist counterscreen hit in parental CHO-K1 cells; ATP-induced calcium, Fluo-8 fluorescence; inhibition, % at 3 µM; 360,000 tested, 0.6% active; AID 602250;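 active = inhibition above a per-plate cutoff, the plate's mean sample inhibition plus 3 SD, cut at about 24% in these data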;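 also: 0% = DMSO plus EC80 ATP and 100% = DMSO alone without ATP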
# * marks the source's active call; other numbers are inactive results; · = no result given. Rows were chosen to be rich in hits. Some 2.9% of all compounds tested hit in one or more screens of this group.
SMILES,CHO-K1 Ca PAM,CHO parental Ca,OX1R antag-1,OX1R antag-2,M1 ag parental,CHO-K1 Ca antag
Cc1nnc(NC(=O)c2ccco2)s1,-13,4,-12,8,0,26*
COc1ccc(S(=O)(=O)N(C)c2ccc(C(=O)NCc3ccncc3)cc2)cc1,-12,-8,3,15,1,-5
N#Cc1c(-c2ccccc2)cc(-c2ccccc2)nc1SCCC(=O)O,-1,8,-16,74*,3,-5
CCOC(=O)C1CCN(c2ncnc3c2oc2ccc(Cl)cc23)CC1,-5,-23,-26,51,1,27*
COc1cccc(N(CC(=O)NCCSCc2ccco2)S(=O)(=O)c2ccccc2)c1,1,-13,23,45*,3,-5
CSc1ccccc1Nc1ncnc(N)n1,21,-9,-19,3,1,-14
Cc1cccc(N2CCN(CC(=O)Nc3ccc(S(=O)(=O)N4CCOCC4)cc3)CC2)c1C,-6,55*,34,26,13,10
CCN(CC)S(=O)(=O)c1ccc(Cl)c(NC(=S)NC(=O)C2CCCC2)c1,-9,44*,67*,9,4,-4
COc1ccccc1NS(=O)(=O)c1cccc(C(=O)N2CCCCCC2)c1,-22,·,·,·,1,18
Cn1c2ccccc2c2n[nH]c(=O)nc21,15,-7,-16,47,0,-8
CCCCc1ccc(NS(=O)(=O)c2cccc(C(=O)N3CCNC(=O)C3)c2)cc1,1,·,·,·,0,2
S=C(NCc1ccc2c(c1)OCO2)Nc1ccc2nsnc2c1,-2,32,53*,40,4,7
C=CCN(CC=C)c1ncnc2[nH]ncc12,-19,·,·,·,0,0
Cc1c(NC(=O)c2ccccc2N(C)S(=O)(=O)c2ccccc2)c(=O)n(-c2ccccc2)n1C,-3,-11,-12,41*,1,9
COc1c2c(c(OC)c3ccccc13)[C@]1(OC2)O[C@H](CCO)C[C@H](O)[C@H]1O,-8,·,·,·,0,18
CC(OC(=O)Nc1cccc(Cl)c1)C(=O)O (stereo not drawn),-3,1,-2,-5,0,4
CCc1nc2ccc(C(=O)NCCCN3CCCC3=O)cn2c1N(C)CCC(C)C,19,·,·,·,0,-2
Cc1ccc(Oc2ccc(NC(=O)c3ccco3)cc2)cc1,-6,-1,-6,23,0,27*
CC1CN(C(=O)c2cccc(S(=O)(=O)N3CCN(c4ccc(F)cc4)CC3)c2)CC(C)O1 (stereo not drawn),-3,-6,-30,6,9,-9
Cc1ccc(C(=O)Nc2cccnc2)cc1Cl,26,-5,-33,-2,1,-5
O=C(Nc1ccc(N2CCOCC2)cc1)Nc1ccc2nc(-c3ccco3)c(-c3ccco3)nc2c1,-14,7,-7,51*,0,-1
CC(C)OC(=O)NC(C)(C)COC(=O)Nc1cccc(Cl)c1,-1,35*,20,31,5,5
Nc1cc(S(=O)(=O)N2CCOCC2)ccc1Oc1cccc(Br)c1,-3,·,·,·,3,24*
Cc1cc(OC(C)C(=O)Nc2ccncc2)ccc1Cl (stereo not drawn),0,20,23,4,10,15
CCCCCCCCN1C(=O)[C@H](CC(=O)N2CCN(C(=O)OCC)CC2)C[C@@]2(C(=O)OCC)CCCC=C12,6,·,·,·,-1,-31
Cc1cc(C)c2c(N)c(C(=O)N/N=C/c3cccnc3)sc2n1,2,-8,-19,47*,0,1
COC(=O)c1cc(C(=O)OCC(=O)N2CCCCC2)cc([N+](=O)[O-])c1,-9,-7,2,56*,0,4

# Bioassay records deposited in PubChem by The Scripps Research Institute Molecular Screening Center.
